# In ChEMBL document CHEMBL2016484, “In vitro growth inhibition of human cancer cells by novel honokiol analogs” (Bioorg Med Chem, 2012):
# Active and inactive are the calls of the source. The rule behind the calls is not given here.
# What was measured:
# A549 [1] = assay: Cell cycle arrest in synchronized human A549 cells assessed as accumulation at S phase at 0.5 uM after 48 hrs by propidium iodide staining-based flow cytometric analysis (reference value: 41.2 +/- 3.1%); assay type: functional
# A549 [2] = assay: Cell cycle arrest in synchronized human A549 cells assessed as accumulation at G1/G0 phase at 0.5 uM after 48 hrs by propidium iodide staining-based flow cytometric analysis (reference value: 40.6 +/- 4.6%); assay type: functional
# UACC-903 [3] = assay: Cytotoxicity against human UACC-903 cells by MTS assay; assay type: functional, cell-based; settings: TDE = time-dependent effect
# A549 [4] = assay: Cytotoxicity against human A549 cells after 24 hrs by MTS assay; assay type: functional, cell-based; settings: for IC50: A549, 24 h
# A549 [5] = assay: Decrease in cyclin B1 protein level in synchronized human A549 cells at 5 uM after 18 hrs by Western blot analysis; assay type: functional, cell-based
# Outline: (§1)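 A549 cells synchronized with nocodazole (0.5 μg/ml, 15 h), then treated with compound (0, 0.5, 1.0, 2.0, 5.0 μM; final DMSO 0.2%) for 18 h at 37 °C. RIPA lysates with protease inhibitors, 40 μg protein on 12% SDS-PAGE, probed with rabbit polyclonal anti-human CDK1 or cyclin B1, ECL detection, densitometry; three experiments on different passages.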
# UACC-903 [6] = assay: Cytotoxicity against human UACC-903 cells after 24 hrs by MTS assay; assay type: functional, cell-based; settings: for IC50: UACC-903, 24 h
# HT-29 [7] = assay: Cytotoxicity against human HT-29 cells after 24 hrs by MTS assay; assay type: functional, cell-based; settings: for IC50: HT-29, 24 h
# UACC-903 [8] = assay: Cytotoxicity against human UACC-903 cells after 72 hrs by MTS assay; assay type: functional, cell-based; settings: for IC50: UACC-903, 72 h
# A549 [9] = assay: Cell cycle arrest in synchronized human A549 cells assessed as accumulation at G2/M phase at 2.5 uM after 48 hrs by propidium iodide staining-based flow cytometric analysis (reference value: 18.2 +/- 2.1%); assay type: functional
# HT-29 [10] = assay: Cytotoxicity against human HT-29 cells by MTS assay; assay type: functional, cell-based; settings: TDE = time-dependent effect
# A549 [11] = assay: Cell cycle arrest in synchronized human A549 cells assessed as accumulation at G2/M phase after 48 hrs by propidium iodide staining-based flow cytometric analysis; assay type: functional
# A549 [12] = assay: Cell cycle arrest in synchronized human A549 cells assessed as accumulation at S phase at 2.5 uM after 48 hrs by propidium iodide staining-based flow cytometric analysis (reference value: 41.2 +/- 3.1%); assay type: functional
# A549 [13] = assay: Cytotoxicity against human A549 cells by MTS assay; assay type: functional, cell-based; settings: TDE = time-dependent effect
# A549 [14] = assay: Decrease in Cdk1 protein level in synchronized human A549 cells at 5 uM after 18 hrs by Western blot analysis; assay type: functional, cell-based; outline: as §1
# A549 [15] = assay: Cell cycle arrest in synchronized human A549 cells assessed as accumulation at G1/G0 phase at 2.5 uM after 48 hrs by propidium iodide staining-based flow cytometric analysis (reference value: 40.6 +/- 4.6%); assay type: functional
# A549 [16] = assay: Decrease in cyclin B1 protein level in synchronized human A549 cells after 18 hrs by Western blot analysis; assay type: functional, cell-based; outline: as §1
# A549 [17] = assay: Cell cycle arrest in synchronized human A549 cells assessed as accumulation at G1/G0 phase at 10 uM after 48 hrs by propidium iodide staining-based flow cytometric analysis (reference value: 40.6 +/- 4.6%); assay type: functional
# A549 [18] = assay: Decrease in cyclin B1 protein level in synchronized human A549 cells at 2 uM after 18 hrs by Western blot analysis; assay type: functional, cell-based; outline: as §1
# A549 [19] = assay: Cell cycle arrest in synchronized human A549 cells assessed as accumulation at G2/M phase at 10 uM after 48 hrs by propidium iodide staining-based flow cytometric analysis (reference value: 18.2 +/- 2.1%); assay type: functional
# A549 [20] = assay: Cell cycle arrest in synchronized human A549 cells assessed as accumulation at S phase at 10 uM after 48 hrs by propidium iodide staining-based flow cytometric analysis (reference value: 41.2 +/- 3.1%); assay type: functional
# A549 [21] = assay: Decrease in Cdk1 protein level in synchronized human A549 cells at 2 uM after 18 hrs by Western blot analysis; assay type: functional, cell-based; outline: as §1
# A549 [22] = assay: Decrease in Cdk1 protein level in synchronized human A549 cells after 18 hrs by Western blot analysis; assay type: functional, cell-based; outline: as §1
# HT-29 [23] = assay: Cytotoxicity against human HT-29 cells after 72 hrs by MTS assay; assay type: functional, cell-based; settings: for IC50: HT-29, 72 h
# A549 [24] = assay: Cell cycle arrest in synchronized human A549 cells assessed as accumulation at S phase after 48 hrs by propidium iodide staining-based flow cytometric analysis; assay type: functional
# A549 [25] = assay: Cytotoxicity against human A549 cells after 72 hrs by MTS assay; assay type: functional, cell-based; settings: for IC50: A549, 72 h
# A549 [26] = assay: Cell cycle arrest in synchronized human A549 cells assessed as accumulation at G2/M phase at 0.5 uM after 48 hrs by propidium iodide staining-based flow cytometric analysis (reference value: 18.2 +/- 2.1%); assay type: functional
SMILES,Activity (A549 [1]),Activity (A549 [2]),growth inhibition (GI) (UACC-903 [3]),growth inhibition (GI) (A549 [4]),IC50 (A549 [4]),growth inhibition (GI) (UACC-903 [6]),IC50 (UACC-903 [6]),growth inhibition (GI) (HT-29 [7]),IC50 (HT-29 [7]),growth inhibition (GI) (UACC-903 [8]),IC50 (UACC-903 [8]),Activity (A549 [9]),growth inhibition (GI) (HT-29 [10]),Activity (A549 [12]),growth inhibition (GI) (A549 [13]),Activity (A549 [15]),growth inhibition (GI) (HT-29 [23]),IC50 (HT-29 [23]),growth inhibition (GI) (A549 [25]),IC50 (A549 [25]),also measured
C=CCc1cc(-c2ccc(OC)c(CC=C)c2)ccc1O,23%,69.8%,tde,Dose-dependent effect,2.47 µM,Dose-dependent effect,3.05 µM,Dose-dependent effect,3.19 µM,Dose-dependent effect,1.39 µM,4.2%,tde,20.2%,tde,75.7%,Dose-dependent effect,2 µM,Dose-dependent effect,1.99 µM,Activity (A549 [5]): Active; Activity (A549 [11]): Dose-dependent effect; Activity (A549 [14]): Active; Activity (A549 [16]): Dose-dependent effect; Activity (A549 [17]): 82.8%; Activity (A549 [18]): Active; Activity (A549 [19]): 2.8%; Activity (A549 [20]): 14.3%; Activity (A549 [21]): Active; Activity (A549 [22]): Dose-dependent effect; Activity (A549 [24]): Dose-dependent effect; Activity (A549 [26]): 7.2%
C=CCc1ccc(O)c(-c2ccc(O)c(CC=C)c2)c1 [HONOKIOL],37.9%,50.5%,tde,Dose-dependent effect,12.5 µM,Dose-dependent effect,7.45 µM,Dose-dependent effect,23.9 µM,Dose-dependent effect,5.1 µM,10.8%,tde,28.1%,tde,61.1%,Dose-dependent effect,13.2 µM,Dose-dependent effect,7.75 µM,Activity (A549 [16]): Dose-dependent effect; Activity (A549 [17]): 72.9%; Activity (A549 [19]): 5.4%; Activity (A549 [20]): 21.7%; Activity (A549 [22]): Dose-dependent effect; Activity (A549 [26]): 11.6%
C=CCc1cc(Br)c(O)c(-c2ccc(OC)c(CC=C)c2)c1,32.8%,55.8%,tde,Dose-dependent effect,1.73 µM,Dose-dependent effect,2.98 µM,Dose-dependent effect,3.99 µM,Dose-dependent effect,1.29 µM,6.3%,tde,30.6%,tde,63.1%,Dose-dependent effect,1.87 µM,Dose-dependent effect,1.04 µM,Activity (A549 [5]): Active; Activity (A549 [11]): Dose-dependent effect; Activity (A549 [14]): Active; Activity (A549 [16]): Dose-dependent effect; Activity (A549 [17]): 76.4%; Activity (A549 [18]): Active; Activity (A549 [19]): 3%; Activity (A549 [20]): 20.7%; Activity (A549 [21]): Active; Activity (A549 [22]): Dose-dependent effect; Activity (A549 [24]): Dose-dependent effect; Activity (A549 [26]): 11.4%
C=CCc1cc(-c2ccc(OC)c(CC=C)c2)c(O)c(-c2ccc(OC)c(CC=C)c2)c1,,,tde,Dose-dependent effect,1.74 µM,Dose-dependent effect,3.94 µM,Dose-dependent effect,16.9 µM,Dose-dependent effect,2.93 µM,,tde,,tde,,Dose-dependent effect,11.4 µM,Dose-dependent effect,1.25 µM,
C=CCc1cc(-c2cccc(CC=C)c2O)ccc1OC,,,tde,Dose-dependent effect,11.3 µM,Dose-dependent effect,29 µM,Dose-dependent effect,16.2 µM,Dose-dependent effect,24.7 µM,,tde,,tde,,Dose-dependent effect,11.5 µM,Dose-dependent effect,6.28 µM,
C=CCc1ccc(O)c(-c2ccc(OC)c(CC=C)c2)c1 [METHYLHONOKIOL],,,tde,Dose-dependent effect,1.56 µM,Dose-dependent effect,37.7 µM,Dose-dependent effect,22.4 µM,Dose-dependent effect,24.1 µM,,tde,,tde,,Dose-dependent effect,14.1 µM,Dose-dependent effect,1.24 µM,
C=CCc1ccc(O)c(-c2cccc(CC=C)c2O)c1,,,tde,Dose-dependent effect,2.04 µM,Dose-dependent effect,22.3 µM,Dose-dependent effect,17.4 µM,Dose-dependent effect,17.4 µM,,tde,,tde,,Dose-dependent effect,12.4 µM,Dose-dependent effect,1.08 µM,
